Screening data from PubChem.
A selection: hits, their analogues and other compounds. The true share with any hit is near 5.2%.
NS3 helicase inh – blocks Hepatitis C virus NS3 helicase unwinding; NS3 helicase DNA unwinding, Cy5 molecular beacon fluorescence; inhibition, % at 10.9 µM; 290,000 tested, 0.56% active;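 active = inhibition above the mean of all tested compounds plus 3 SD, set per campaign, cut at about 35% in these data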;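 also: 0% = DMSO wells and 100% = thioflavine S control wells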
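Measured by: Cy5 fluorescence, 0 and 60 min reads / Assay system: NS3 helicase fragment of HCV / Control set: low DMSO, high thioflavine S at 110 µM / Times: 1 h reaction at 25 °C, ATP-initiated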
ALR H2O2 inh – human ALR oxidase inhibition via reduced H2O2 | purified ALR, DTT oxidation, H2O2 HRP-luminol luminescence | inhibition, % (test concentration not listed) | 290,000 tested, 3.8% active | AID 485317;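 active = mean replicate inhibition above about 79%, with every replicate also reaching it, limit read from the data; inconclusive = only one of the two criteria met; inactive = mean below limit and not every replicate reaching it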
Target sequence (P55789 whole entry, looked up): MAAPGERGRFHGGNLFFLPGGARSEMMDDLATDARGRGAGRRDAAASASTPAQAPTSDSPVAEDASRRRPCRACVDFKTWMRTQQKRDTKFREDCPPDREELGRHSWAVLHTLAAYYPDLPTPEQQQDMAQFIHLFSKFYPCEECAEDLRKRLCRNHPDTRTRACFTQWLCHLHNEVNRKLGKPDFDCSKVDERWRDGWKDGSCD
HCV core dimer – blocks dimerization of HCV core protein. TR-FRET GST/Flag-core106 dimerization, 1536-well. inhibition, % at 5 µM. 300,000 tested, 0.33% active. AID 1899;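 active = inhibition above the mean of all tested compounds plus 3 SD, set per screening campaign, cut at about 45% in these data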
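Material: Tagged HCV core106 pair (GST and Flag) | Amount: GST-core106 13.5 nM, Flag-core106 17 nM | Medium: KF-containing HEPES buffer, pH 7.45, DTT, CHAPS, BSA | Reagent: Eu donor and XL665 acceptor anti-tag antibodies | Schedule: 4 h at 22.5 °C | Technique: Time-resolved FRET, ex 340 nm, em 617 and 671 nm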
PfM18AAP inh-1 – blocks P. falciparum M18 aspartyl aminopeptidase | recombinant PfM18AAP, H-Glu-NHMec fluorogenic cleavage | inhibition, % at 7.35 µM | 290,000 tested, 1.2% active | AID 1822;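 active = inhibition above the campaign mean inhibition over all tested compounds plus 3 SD, cut at about 28% in these data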;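 also: 0% = plate median of test compound wells and 100% = 2 mM ZnCl2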
ZTA DNA inh – blocks Epstein-Barr virus ZTA, an EBNA-1 counter-screen. ZTA-DNA binding, fluorescence polarization. 320,000 tested, 0.15% active. inhibition, % at 11 µM. P03206; in the data active = inhibition above about 33%
Target sequence (P03206 whole entry, looked up): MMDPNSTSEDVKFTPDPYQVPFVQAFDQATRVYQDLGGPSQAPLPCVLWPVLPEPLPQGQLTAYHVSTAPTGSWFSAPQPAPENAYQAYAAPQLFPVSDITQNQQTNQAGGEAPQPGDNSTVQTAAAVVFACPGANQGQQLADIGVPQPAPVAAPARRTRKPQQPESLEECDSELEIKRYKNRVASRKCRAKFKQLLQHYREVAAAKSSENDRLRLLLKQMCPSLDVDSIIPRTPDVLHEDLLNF
EBNA-1 inh – blocks EBNA-1 binding to DNA | EBNA-1 DNA binding, fluorescence polarization | inhibition, % at 14.8 µM | 300,000 tested, 0.34% active | AID 1950; in the data active = inhibition above about 28%
NS3 hel confirm – HCV NS3 helicase inhibition, confirmation assay | inhibition, % at 10.9 µM | NS3 helicase DNA unwinding, Cy5 molecular beacon fluorescence | shares compounds with NS3 helicase inh | 1,600 tested, 31% active;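 active = inhibition above the mean of all tested compounds plus 3 SD, cutoff set per campaign, cut at about 36% in these data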
DNA FID counter – intercalator displacement, NS3 helicase counter-screen; 1,600 tested, 4% active; inhibition, % at 7.9 µM; AID 1945; DNA fluorescent intercalator displacement, fluorescence; shares compounds with NS3 helicase inh; in the data active = inhibition above about 37%;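 also: 0% = vehicle and 100% = reference compound; higher means more displacement of ethidium bromide from the DNA hairpin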
PfM18AAP inh-2 – PfM18AAP inhibition, confirmation. shares compounds with PfM18AAP inh-1. AID 2170. 2,400 tested, 28% active. inhibition, % at 7.35 µM. recombinant PfM18AAP, H-Glu-NHMec fluorogenic cleavage;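 active = mean inhibition over replicate wells above the hit cutoff set for the earlier primary screen, cut at about 29% in these data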;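 also: 0% = median of test compound wells and 100% = 2 mM ZnCl2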
CTSL1 counter – Cathepsin L (human) inhibition, confirmation; shares compounds with PfM18AAP inh-1; purified cathepsin L1, Z-Leu-Arg-MCA fluorescence; inhibition, % at 5.96 µM; 2,400 tested, under 10 active; AID 2178;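 active = average inhibition across replicates above the hit cutoff set in the earlier primary screen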;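 also: 0% = median of test compound wells and 100% = Z-Phe-Ala-diazomethylketone 1 µM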
Numbers without * were called inactive.

Screening COc1cc(OC)c(-c2c3cc(O)c(=O)cc-3oc3cc(O)c(O)cc23)cc1OC returned NS3 helicase inh 51*, ALR H2O2 inh inconclusive, HCV core dimer -18, PfM18AAP inh-1 44*, ZTA DNA inh 19, EBNA-1 inh 5, NS3 hel confirm 86*, DNA FID counter -167, PfM18AAP inh-2 26 and CTSL1 counter -1.
`S=C(NCc1ccco1)N/N=C/c1ccc(Cl)cc1` gave NS3 helicase inh -18, HCV core dimer 1, PfM18AAP inh-1 0, ZTA DNA inh 8 and EBNA-1 inh -3.
CC(C)c1ccc(N(CC(=O)N2CCN(Cc3ccccc3)CC2)S(C)(=O)=O)cc1 was read as NS3 helicase inh 7, ALR H2O2 inh 2, HCV core dimer -4, PfM18AAP inh-1 -3, ZTA DNA inh 6 and EBNA-1 inh -4.
Screening COCc1ccccc1C1=CC(=O)C[C@H](c2ccc(OC)cc2)C1 returned ALR H2O2 inh -3 and ZTA DNA inh -19.
Screening N#Cc1ccc(C(=O)Nn2cnnc2)cc1 returned NS3 helicase inh 3, ALR H2O2 inh -11, HCV core dimer -1, PfM18AAP inh-1 45*, ZTA DNA inh 7, EBNA-1 inh 11, PfM18AAP inh-2 27 and CTSL1 counter -3.
`COc1cc(C(=O)NCCOc2ccc(Cl)cc2)ccc1OCc1c(C)noc1C` gave ZTA DNA inh 7.
For CSc1sc(-c2ccnc(SCC(=O)C(C)(C)C)n2)c2c1C(=O)CC(C)(C)C2 the results were NS3 helicase inh 56*, HCV core dimer 8, PfM18AAP inh-1 35*, ZTA DNA inh 12, EBNA-1 inh 1, NS3 hel confirm -9, DNA FID counter -21, PfM18AAP inh-2 -26 and CTSL1 counter 3.
Screening O=C(NNc1nc2ccccc2s1)c1ccccc1F returned NS3 helicase inh 51*, ALR H2O2 inh 97*, HCV core dimer 6, PfM18AAP inh-1 47*, ZTA DNA inh -2, EBNA-1 inh 6, NS3 hel confirm -6, DNA FID counter 11, PfM18AAP inh-2 -5 and CTSL1 counter 6.
Screening COc1ccc(N2CCN(C(=O)CSc3nnc(NC(=O)C4CC4)s3)CC2)cc1 returned NS3 helicase inh -1, ALR H2O2 inh 49, HCV core dimer -4, PfM18AAP inh-1 1, ZTA DNA inh -3 and EBNA-1 inh -2.
For O=C(Oc1ccc(NC(=O)c2cc3c(cc2Br)OCO3)cc1)c1ccccc1 the results were NS3 helicase inh 25, ALR H2O2 inh -15, HCV core dimer 2, PfM18AAP inh-1 -6, ZTA DNA inh -5, EBNA-1 inh 12, NS3 hel confirm -10 and DNA FID counter -6.
Screening CCCN1C(=O)c2ccccc2NC1c1ccc(OC)cc1OC (centres undefined) returned NS3 helicase inh -5, ALR H2O2 inh 2, HCV core dimer 3, PfM18AAP inh-1 3, ZTA DNA inh -2 and EBNA-1 inh -14.
For N#C/C(=C\c1cccnc1)c1nc2ccccc2[nH]1 the results were NS3 helicase inh 13, ALR H2O2 inh 3, HCV core dimer -1, PfM18AAP inh-1 9, ZTA DNA inh 14 and EBNA-1 inh 7.
For O=C(N/N=C/c1ccc[nH]1)c1cc2ccccc2cc1O the results were NS3 helicase inh 41*, HCV core dimer 1, PfM18AAP inh-1 39*, ZTA DNA inh 3, EBNA-1 inh -16, NS3 hel confirm -14, DNA FID counter 5, PfM18AAP inh-2 -45 and CTSL1 counter 7.
